Source: ChEMBL document CHEMBL3751667, “Carbamate substituted 2-amino-4,6-diphenylpyrimidines as adenosine receptor antagonists” (Bioorg Med Chem Lett, 2016)
Values after ≈ are worked out from the molar mass of the structure shown. Active and inactive are the calls of the source. The calls are words filed in the database; no cut-off is given here.

Key:
Rattus norvegicus [1] = organism: Rattus norvegicus; assay: Selectivity ratio of Ki for adenosine A2A receptor in Sprague-Dawley rat striatal membrane to Ki for adenosine A1 receptor in Sprague-Dawley rat whole brain
How it was run: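 Index calculated as A2A Ki divided by A1 Ki. Both Ki values come from radioligand binding assays and are given as the mean ± SEM of duplicate determinations.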

Adenosine receptor A1 = biological target: T1, Adenosine receptor A1 (Rattus norvegicus, UniProt P25099); assay: Displacement of [3H]DPCPX from adenosine A1 receptor in Sprague-Dawley rat whole brain after 1 hr by scintillation counting
T1 sequence (P25099 whole entry): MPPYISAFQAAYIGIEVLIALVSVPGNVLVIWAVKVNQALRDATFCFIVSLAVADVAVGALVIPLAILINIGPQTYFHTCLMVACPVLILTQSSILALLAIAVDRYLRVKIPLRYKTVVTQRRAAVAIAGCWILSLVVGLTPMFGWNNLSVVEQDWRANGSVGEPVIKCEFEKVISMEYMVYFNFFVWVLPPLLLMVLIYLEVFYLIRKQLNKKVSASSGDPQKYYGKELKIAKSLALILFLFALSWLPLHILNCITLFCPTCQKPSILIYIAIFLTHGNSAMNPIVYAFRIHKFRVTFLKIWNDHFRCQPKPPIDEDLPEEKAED

Adenosine receptor A2a = Adenosine receptor A2a (Rattus norvegicus, UniProt P30543); assay: Displacement of [3H]NECA from adenosine A2A receptor in Sprague-Dawley rat striatal membrane after 1 hr by scintillation counting; set-up: species or system Striatum
[2] = Solubility of the compound at 4.5 mg after 24 hrs by HPLC analysis; assay type: physicochemical
How it was run: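 Water solubility: excess compound shaken in water at 37 °C.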

Rattus norvegicus [3] = assay: Reversal of haloperidol-induced catalepsy in Sprague-Dawley rat at 0.4 to 2 mg/kg, ip after 60 mins relative to control; assay type: functional, organism-based
How it was run: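 Sprague–Dawley rats, drug naïve, three groups; all given haloperidol 5.0 mg/kg i.p. to induce catalepsy. Thirty minutes later: DMSO (control) or test compound at 0.4 or 2 mg/kg. Catalepsy scored by standard bar test 60 minutes after first injection; compared with haloperidol + vehicle group by one-way ANOVA and Dunnett's post test.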

[4] = n-octanol-potassium phosphate buffer partition coefficient, log D of the compound at pH 7.4 by shake flask method; assay type: physicochemical
How it was run: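 Shake flask method; hydrophilic phase potassium phosphate buffer pH 7.4, hydrophobic phase n-octanol.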

Adenosine receptor A2a, sequence (P30543 whole entry): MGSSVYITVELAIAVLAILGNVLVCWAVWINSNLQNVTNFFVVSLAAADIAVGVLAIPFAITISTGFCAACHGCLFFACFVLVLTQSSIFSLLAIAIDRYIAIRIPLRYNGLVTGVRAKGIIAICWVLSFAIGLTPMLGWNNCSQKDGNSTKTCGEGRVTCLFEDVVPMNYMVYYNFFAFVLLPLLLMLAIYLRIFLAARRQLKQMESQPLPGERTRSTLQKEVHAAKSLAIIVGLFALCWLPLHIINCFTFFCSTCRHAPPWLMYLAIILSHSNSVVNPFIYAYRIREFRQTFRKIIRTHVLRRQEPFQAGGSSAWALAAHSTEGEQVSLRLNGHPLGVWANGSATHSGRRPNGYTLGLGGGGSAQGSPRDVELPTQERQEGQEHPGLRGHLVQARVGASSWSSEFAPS

| Structure (SMILES) | Ratio Ki (Rattus norvegicus [1]) | Ki (Adenosine receptor A1) | Ki (Adenosine receptor A2a) | solubility at 24 h [2] | Activity (Rattus norvegicus [3]) | logD [4] |
| --- | --- | --- | --- | --- | --- | --- |
| CN(C(=O)Oc1cccc(-c2cc(-c3ccccc3)nc(N)n2)c1)c1ccccc1 | 37 | 1.07 nM | 39.9 nM |  |  |  |
| CN1CCN(C(=O)Oc2cccc(-c3cc(-c4ccccc4)nc(N)n3)c2)CC1 | 0.8 | 2.04 nM | 1.58 nM | 0.22 µM (≈ 0.0857 µg/mL) | inactive | 4.03 |
| CN(C)C(=O)Oc1cccc(-c2cc(-c3ccccc3)nc(N)n2)c1 | 25 | 2.06 nM | 51.9 nM |  |  |  |
| CCN(CC)C(=O)Oc1cccc(-c2cc(-c3ccccc3)nc(N)n2)c1 | 49 | 0.468 nM | 22.8 nM |  |  |  |
| CC(C)N(C(=O)Oc1cccc(-c2cc(-c3ccccc3)nc(N)n2)c1)C(C)C | 69 | 0.175 nM | 12.1 nM |  |  |  |
| Nc1nc(-c2ccccc2)cc(-c2cccc(OC(=O)N3CCCCC3)c2)n1 | 4.6 | 1.95 nM | 8.94 nM |  |  |  |
| Nc1nc(-c2ccccc2)cc(-c2cccc(OC(=O)N3CCOCC3)c2)n1 | 1.3 | 2.65 nM | 3.5 nM |  | Active |  |
| Nc1nc(-c2ccccc2)cc(-c2cccc(OC(=O)N(c3ccccc3)c3ccccc3)c2)n1 | 42 | 10.7 nM | 451 nM |  |  |  |
| Nc1nc(-c2ccccc2)cc(-c2cccc(OC(=O)N3CCCC3)c2)n1 | 30 | 0.835 nM | 24.8 nM |  |  |  |
